Measured values: ChEMBL document CHEMBL1134654, “Alpha-amino acid phenolic ester derivatives: novel water-soluble general anesthetic agents which allosterically modulate GABA(A) receptors” (J Med Chem, 2001)

Assays:
[1] = biological target: T1, GABA-A receptor; alpha-1/beta-3/gamma-2 (Homo sapiens, UniProt P14867+P18507+P28472); test: GABA-modulatory action compound was evaluated on Oocytes expressing recombinant human alpha-1-beta-3-gamma-2L GABA A receptor at concentrations of >=100 micro<M; type: protein-complex assay
T1 sequence (P14867 whole entry): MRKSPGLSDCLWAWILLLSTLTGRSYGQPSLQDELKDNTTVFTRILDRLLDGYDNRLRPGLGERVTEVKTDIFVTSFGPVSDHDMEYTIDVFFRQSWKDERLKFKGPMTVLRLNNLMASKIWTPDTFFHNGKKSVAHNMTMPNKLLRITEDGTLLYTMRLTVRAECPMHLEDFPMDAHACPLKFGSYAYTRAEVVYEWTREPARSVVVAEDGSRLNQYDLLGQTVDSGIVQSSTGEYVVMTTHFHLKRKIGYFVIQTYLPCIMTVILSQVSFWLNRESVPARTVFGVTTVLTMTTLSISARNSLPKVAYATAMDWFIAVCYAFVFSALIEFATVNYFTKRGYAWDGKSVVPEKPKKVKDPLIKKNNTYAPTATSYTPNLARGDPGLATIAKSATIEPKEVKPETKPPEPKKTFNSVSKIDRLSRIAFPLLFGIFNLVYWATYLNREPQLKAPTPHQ
T1 sequence (P18507 whole entry): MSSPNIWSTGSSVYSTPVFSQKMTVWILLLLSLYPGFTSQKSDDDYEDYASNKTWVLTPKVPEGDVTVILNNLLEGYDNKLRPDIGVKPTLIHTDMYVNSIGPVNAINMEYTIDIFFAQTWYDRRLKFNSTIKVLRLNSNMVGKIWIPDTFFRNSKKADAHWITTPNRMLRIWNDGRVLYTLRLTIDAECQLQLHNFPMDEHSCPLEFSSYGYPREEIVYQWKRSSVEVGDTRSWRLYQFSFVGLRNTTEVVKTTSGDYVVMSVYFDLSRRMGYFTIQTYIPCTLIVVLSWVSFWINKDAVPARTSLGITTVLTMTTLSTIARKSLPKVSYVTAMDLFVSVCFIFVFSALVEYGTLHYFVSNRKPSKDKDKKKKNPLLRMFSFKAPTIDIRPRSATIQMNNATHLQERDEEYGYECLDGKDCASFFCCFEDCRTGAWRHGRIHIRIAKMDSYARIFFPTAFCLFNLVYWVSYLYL
T1 sequence (P28472 whole entry): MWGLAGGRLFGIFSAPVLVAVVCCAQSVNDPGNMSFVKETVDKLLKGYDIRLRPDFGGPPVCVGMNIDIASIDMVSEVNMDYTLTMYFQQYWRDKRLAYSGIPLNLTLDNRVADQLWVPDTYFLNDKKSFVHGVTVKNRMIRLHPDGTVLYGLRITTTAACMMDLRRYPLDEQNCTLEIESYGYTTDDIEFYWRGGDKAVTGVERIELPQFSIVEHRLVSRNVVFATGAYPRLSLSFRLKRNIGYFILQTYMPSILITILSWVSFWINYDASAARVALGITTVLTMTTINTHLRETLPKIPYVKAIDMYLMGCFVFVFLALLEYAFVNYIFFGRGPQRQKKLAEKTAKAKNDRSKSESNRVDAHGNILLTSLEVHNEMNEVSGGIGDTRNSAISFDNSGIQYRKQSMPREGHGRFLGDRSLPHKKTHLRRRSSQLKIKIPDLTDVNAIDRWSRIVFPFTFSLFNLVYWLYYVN
How it was run: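 Oocytes expressing human α1β3γ2L receptors, used 2–12 days after cRNA injection, were recorded with two electrodes at 18–22 °C. […] Compound was preapplied 30–60 s, then co-applied with EC10 GABA. Peak current was read manually; EC50 came from the fitted curve; mean ± s.e.mean.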

[2] = biological target: T1, GABA-A receptor; alpha-1/beta-3/gamma-2; test: GABA-mimetic action on Oocytes expressing human alpha-1-beta-3-gamma-2L GABA-A receptor subunits at >=100 uM
[3] = biological target: GABA-A receptor; anion channel (Rattus norvegicus) (UniProt O09028+P15431+P18506+P18508+P19969+P20236+P23574+P23576+P28471+P28473+P30191+P62813+P63079+P63138+Q91ZM7+Q9ES14); test: Ability to inhibit [35S]t-butyl-bicyclophosphorothionate binding by 50% to rat whole brain membrane; type: tissue-based
How it was run: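 Male Wistar rat whole-brain membranes, washed with four freeze–thaw cycles. 100 ug membrane protein incubated with [35S]TBPS (2 nM final) in 20 mM KH2PO4/200 mM KCl, pH 7.4, containing GABA 600 nM final. Incubated 150 min at about 22 °C on shaker; vacuum filtration through GF/B filters; scintillation counting. Nonspecific binding with 200 uM picrotoxin. Reported as IC50, mean ± SEM.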

Mus musculus = test: Loss of righting reflex following i.v. administration in mice.; type: functional
How it was run: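 Male MF-1 mice in groups of eight given compound in saline iv via lateral tail vein over 10 s (10 mL/kg). Doses on a umol/kg scale, extra doses added to narrow range. Animals boxed separately; loss of righting reflex lasting ≥30 s scored. HD50 with 95% confidence limits by probit analysis.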

| SMILES | TBPS IC50 [3] [µM] | EC50 [1] [µM] | EC50 [2] [µM] | HD50 (Mus musculus) [µmol/kg] |
| --- | --- | --- | --- | --- |
| CC(C)c1cccc(C(C)C)c1O [PROPOFOL] |  | 4.1 | 50 |  |
| CCC(C(=O)Oc1c(OC)cccc1OC)N(CCOC)CCOC (stereo not drawn) | 24.3 |  |  |  |
| CCC(C(=O)Oc1c(OC)cc(C)cc1OC)N1CCOCC1 (stereo not drawn) |  |  |  | 68.1 |
| CCC[C@H](C(=O)Oc1c(OC)cccc1OC)N(CCOC)CCOC | 3.2 |  |  | 7.3 |
| CC[C@H](C(=O)Oc1c(OC)cc(C)cc1OC)N(CCOC)CCOC [ORG-24447] | 16 | 10 |  | 18 |
| COc1cccc(OC)c1NC(=O)[C@@H](C)N1CCc2ccccc2C1 | > 10 |  |  | 44.1 |
| COc1cccc(OC)c1C(=O)NCCN1CCc2ccccc2C1 | > 100 |  |  | 45.7 |
| CCC(C(=O)Oc1c(OC)cc(C)cc1OC)N(CCOC)CCOC (stereo not drawn) | 29.3 |  |  | 21.7 |
| CC(C)c1cccc(C(C)C)c1OC(=O)CN1CCOCC1 |  |  |  | 98.1 |
| COc1cccc(OC)c1OC(=O)[C@@H](C)N1CCc2ccccc2C1 | 3.3 | 4.1 |  | 20.7 |
| COc1cccc(OC)c1OC(=O)[C@@H](C)N1CCOCC1.Cl | > 100 | 198 |  | 85.9 |
| COc1cccc(OC)c1OC(=O)[C@H](C)N1CCc2ccccc2C1 | 23.8 | > 100 |  | 82.6 |
| CC[C@H](C(=O)Oc1c(OC)cccc1OC)N(CCOC)CCOC | 7.4 |  |  |  |

Further lines, with some results ahead:

| TBPS IC50 [3] [µM] | SMILES | EC50 [1] [µM] | EC50 [2] [µM] | HD50 (Mus musculus) [µmol/kg] |
| --- | --- | --- | --- | --- |
| > 10 | COCCN(CCOC)C(C(=O)Oc1c(OC)cccc1OC)C(C)C (stereo not drawn) |  |  | 26.9 |
| > 10 | COc1cc(C)cc(OC)c1OC(=O)C(C)(C)N1CCOCC1 |  |  | 53.8 |
| > 10 | CCC(C(=O)Oc1c(OC)cccc1OC)N1CCOCC1 (stereo not drawn) |  |  | 38 |
| 66 | COc1cccc(OC)c1OC(=O)C(c1ccccc1)N1CCOCC1 (stereo not drawn) |  |  | 39.6 |
| 7.7 | CCCC(C(=O)Oc1c(OC)cccc1OC)N(CCOC)CCOC (stereo not drawn) |  |  | 12.4 |
| 1.6 | CCCCC(C(=O)Oc1c(OC)cccc1OC)N(CCOC)CCOC (stereo not drawn) |  |  | 11 |
| 4.8 | COc1cccc(OC)c1OC(=O)C(C)N1CCc2ccccc2C1 (stereo not drawn) | 5.5 |  | 33.2 |
| > 30 | COc1cccc(OC)c1C(=O)OCCN1CCc2ccccc2C1 |  |  | 19 |
